Experimental data from ChEMBL document CHEMBL1155674, “New isomalabaricane triterpenes from the marine sponge Stelletta globostellata that induce morphological changes in rat fibroblasts” (J Nat Prod, 2000).
Activity calls are given as the source filed them. The rule behind the calls is not given here.

Assays:
Bacillus subtilis = assay: Antimicrobial activity against Bacillus subtilis at 100 ug/disk; format: functional, organism-based
Escherichia coli = assay: Antimicrobial activity against Escherichia coli at 100 ug/disk; format: functional, organism-based
[1] = Cytotoxicity against rat 3Y1 cells after 72 hrs by MTT assay; format: cell-based
In short: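 3Y1 rat embryonic fibroblasts (B clone 1-6) in DMEM with 10% fetal calf serum were seeded at 300 cells/well and incubated 24 h. Samples were added, then plates were held 72 h at 37 °C. MTT (5 mg/mL in Ca/Mg-free PBS) was added for 4 h, formazan was dissolved in DMSO, and absorbance was read at 540 nm to give GI50.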

Umbelopsis ramanniana = assay: Antimicrobial activity against Mortierella ramanniana at 100 ug/disk; format: functional, organism-based
[2] = Induction of cell death in rat 3Y1 cells at 0.2 uM after 5 days without washing; conditions: 3y1, 120 h
3Y1 cell line = assay: Induction of morphological changes in rat 3Y1 cells assessed as lost pseudopodia at 0.2 uM before washing; format: functional, cell-based
In short: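 3Y1 B clone 1-6 fibroblasts, kept subconfluent in DMEM/10% fetal calf serum at 37 °C under 5% CO2, were seeded at 2 × 10⁴ cells/mL and incubated 24 h. Samples in MeOH were added. Morphology was checked by phase-contrast microscopy at 1, 5 and 24 h and on day 5. Some cultures were washed with fresh medium to test reversibility.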

Staphylococcus aureus = assay: Antimicrobial activity against Staphylococcus aureus at 100 ug/disk; format: functional, organism-based
Candida albicans = assay: Antimicrobial activity against Candida albicans at 100 ug/disk; format: functional, organism-based
Penicillium chrysogenum = assay: Antimicrobial activity against Penicillium chrysogenum at 100 ug/disk; format: functional, organism-based
Pseudomonas aeruginosa = assay: Antimicrobial activity against Pseudomonas aeruginosa at 100 ug/disk; format: functional, organism-based
P388 [3] = assay: Cytotoxicity against mouse P388 cells by MTT assay; format: functional
[4] = Induction of cell death in rat 3Y1 cells at 0.2 uM after 5 days after washing; format: cell-based; conditions: 3y1, 120 h
P388 [5] = assay: Cytotoxicity against mouse P388 cells at 18 uM by MTT assay; format: functional, cell-based
[6] = Cytotoxicity against rat 3Y1 cells at 18 uM after 72 hrs by MTT assay; format: cell-based; conditions: 3y1, 72 h

SMILES | Activity (Bacillus subtilis) | Activity (Escherichia coli) | GI50 at 72 h [1] | Activity (Umbelopsis ramanniana) | Activity [2] | Activity (3Y1 cell line) | Activity (Staphylococcus aureus) | Activity (Candida albicans) | Activity (Penicillium chrysogenum) | Activity (Pseudomonas aeruginosa) | GI50 (P388 [3]) | Activity [4] | Activity (P388 [5]) | Activity [6]
CC(C)=CCC/C(C)=C/C=C/C(C)=C1\C(=O)C[C@H]2[C@@]3(C)CC[C@H](O)C(C)(C)[C@@H]3CC[C@]12C [STELLIFERIN D] | inactive | inactive | 18 nM | inactive | Active | Active | inactive | inactive | inactive | inactive | 24 nM |  |  | 
CC(=O)O[C@@H](CC=C(C)C)/C(C)=C/C=C/C(C)=C1\C(=O)C[C@H]2[C@@]3(C)CC[C@@H](OC(C)=O)[C@](C)(CO)[C@@H]3CC[C@]12C | inactive | inactive | 52 nM | inactive |  | Active | inactive | inactive | inactive | inactive | 160 nM | Active |  | 
CC(C)=CCC/C(C)=C/C=C/C(C)=C1\C(=O)C[C@H]2[C@@]3(C)CC[C@H](O)[C@](C)(CO)[C@@H]3CC[C@]12C | inactive | inactive | 60 nM | inactive | Active | Active | inactive | inactive | inactive | inactive | 190 nM |  |  | 
CC(=O)O[C@@H]1CC[C@@]2(C)[C@@H](CC[C@]3(C)/C(=C(\C)C(=O)/C=C/C(C)=C/C=C/C(C)(C)O)C(=O)C[C@@H]23)[C@@]1(C)C(=O)[O-].[Na+] [GLOBOSTELLATIC ACID A] |  |  |  |  |  |  |  |  |  |  |  |  | Not toxic | Non-toxic
CC(=O)O[C@H]1C[C@H]2[C@@]3(C)CC[C@H](OC(C)=O)C(C)(C)[C@@H]3CC[C@]2(C)/C1=C(C)/C=C/C=C(\C)[C@H](CC=C(C)C)OC(C)=O |  |  | 1300 nM |  |  |  |  |  |  |  | 1600 nM |  |  | 
CC(=O)O[C@H]1CC[C@@]2(C)[C@@H](CC[C@]3(C)/C(=C(C)/C=C/C=C(\C)[C@@H](O)CC=C(C)C)C(=O)C[C@@H]23)C1(C)C [STELLIFERIN A] | inactive | inactive | 34 nM | inactive | Active | Active | inactive | inactive | inactive | inactive | 21 nM |  |  | 
CC(=O)O[C@@H]1CC[C@@]2(C)[C@@H](CC[C@]3(C)/C(=C(C)/C=C/C=C(\C)[C@@H](O)CC=C(C)C)C(=O)C[C@@H]23)[C@@]1(C)CO | inactive | inactive | 46 nM | inactive |  | Active | inactive | inactive | inactive | inactive | 180 nM | Active |  | 
COc1cccc2c1C(=O)c1c(O)c3c(c(O)c1C2=O)C[C@@](O)(C(=O)CO)C[C@@H]3O[C@H]1C[C@H](N)[C@H](O)[C@H](C)O1 [DOXORUBICIN] |  |  | 3.8 nM |  |  |  |  |  |  |  | 12 nM |  |  | 
